The results in this text go back to ChEMBL document CHEMBL1128581, “Structure-activity relationships of analogues of thapsigargin modified at O-11 and O-12” (J Med Chem, 1995).

The species named for assay [1] is Oryctolagus cuniculus. Kind of assay: Inhibition of the [Ca2+]-ATPase by coincubation of the enzyme with the Thapsigargin (activity=53.9) along with the compound at 100 nM concentration. Also on record: scale not given: the % may be the effect or the level left.
The species named for assay [2] is Oryctolagus cuniculus. Kind of assay: Inhibition of the [Ca2+]-ATPase by coincubation of the enzyme with the Thapsigargin (activity=53.9) along with the compound at 20 nM concentration. Set-up: scale not given: the % may be the effect or the level left.
Assay [3] is filed under the species Oryctolagus cuniculus. Put plainly: Inhibition of the [Ca2+]-ATPase by the compound (100 nM) was determined by the decrease in rate of formation of inorganic phosphate compared to control. Also on record: scale not given: the % may be the effect or the level left. In short, it runs like this:
(§1)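 Leaky SR vesicles (5 μg/mL protein) from New Zealand white rabbit hind-leg muscle in pH 7.0 buffer: KCl 120 mM, MOPS 25 mM, EGTA 0.5 mM, CaCl2 0.44 mM, MgCl2 2 mM, A23187 1 μM. Compound added in DMSO (<1%), 5 min preincubation at 30 °C, then ATP 1 mM final. Pi read by malachite green at ≥8 time points; rate from slope.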

The species entered for assay [4] is Oryctolagus cuniculus. Put plainly: Inhibition of the [Ca2+]-ATPase by the compound (1 nM) was determined by the decrease in rate of formation of inorganic phosphate compared to control. Also on record: scale not given: the % may be the effect or the level left. In short, it runs like this:
as §1

For assay [5], the species on record is Oryctolagus cuniculus. Kind of assay: Inhibition of the [Ca2+]-ATPase by the compound (20 nM) was determined by the decrease in rate of formation of inorganic phosphate compared to control. Set-up: scale not given: the % may be the effect or the level left. In short, it runs like this:
as §1

For assay [6], the species on record is Oryctolagus cuniculus. Kind of assay: Inhibition of the [Ca2+] - ATPase by coincubation of the enzyme with the Thapsigargin (activity=53.9) along with the compound at 1 nM concentration. Set-up: scale not given: the % may be the effect or the level left.
A short description of assay [7]: Activity against [Ca2+]-ATPase in rabbit white skeletal muscle sarcoplasmic reticulum vesicles.
The species named for assay [8] is Oryctolagus cuniculus. Kind of assay: Inhibition of the [Ca2+]-ATPase by coincubation of the enzyme with the Thapsigargin (activity=56.5) along with the compound at 5000 nM concentration. Set-up: scale not given: the % may be the effect or the level left.
The species entered for assay [9] is Oryctolagus cuniculus. Kind of assay: Inhibition of the [Ca2+]-ATPase by coincubation of the enzyme with the Thapsigargin (activity=56.5) along with the compound at 500 nM concentration. Also on record: scale not given: the % may be the effect or the level left.
The species named for assay [10] is Oryctolagus cuniculus. Put plainly: Inhibition of the [Ca2+]-ATPase by the compound (5000 nM) was determined by the decrease in rate of formation of inorganic phosphate compared to control. Set-up: scale not given: the % may be the effect or the level left. In short, it runs like this:
as §1

The species named for assay [11] is Oryctolagus cuniculus. Put plainly: Inhibition of the [Ca2+]-ATPase by the compound (500 nM) was determined by the decrease in rate of formation of inorganic phosphate compared to control. Set-up: scale not given: the % may be the effect or the level left. In short, it runs like this: as §1
Assay [12] can be described thus: Activity against [Ca2+]-ATPase in rabbit white muscle sarcoplasmic reticulum vesicles.
The species entered for assay [13] is Oryctolagus cuniculus. Kind of assay: Inhibition of the [Ca2+]-ATPase by coincubation of the enzyme with the Thapsigargin (activity=56.5) along with the compound at 100 nM concentration. Also on record: scale not given: the % may be the effect or the level left.
Assay [14] is filed under the species Oryctolagus cuniculus. Put plainly: Inhibition of the [Ca2+]-ATPase by the compound (30 nM) was determined by the decrease in rate of formation of inorganic phosphate compared to control. Also on record: scale not given: the % may be the effect or the level left. In short, it runs like this:
as §1

Assay [15] is filed under the species Oryctolagus cuniculus. Put plainly: Inhibition of the [Ca2+]-ATPase by coincubation of the enzyme with the Thapsigargin (activity=49.4) along with the compound at 1 nM concentration. Set-up: scale not given: the % may be the effect or the level left.
Assay [16] is filed under the species Oryctolagus cuniculus. Kind of assay: Inhibition of the [Ca2+]-ATPase by the compound (200 nM) was determined by the decrease in rate of formation of inorganic phosphate compared to control. Also on record: scale not given: the % may be the effect or the level left. In short, it runs like this: as §1
Assay [17] is filed under the species Oryctolagus cuniculus. Kind of assay: Inhibition of the [Ca2+]-ATPase by coincubation of the enzyme with the Thapsigargin (activity=49.4) along with the compound at 200 nM concentration. Also on record: scale not given: the % may be the effect or the level left.
The species named for assay [18] is Oryctolagus cuniculus. Kind of assay: Inhibition of the [Ca2+]-ATPase by coincubation of the enzyme with the Thapsigargin (activity=49.4) along with the compound at 30 nM concentration. Set-up: scale not given: the % may be the effect or the level left.
Assay [19] is filed under the species Oryctolagus cuniculus. Kind of assay: Inhibition of the [Ca2+]-ATPase by coincubation of the enzyme with the Thapsigargin (activity=53.3) along with the compound at 100 nM concentration. Set-up: scale not given: the % may be the effect or the level left.
For assay [20], the species on record is Oryctolagus cuniculus. Kind of assay: Inhibition of the [Ca2+]-ATPase by coincubation of the enzyme with the Thapsigargin (activity=53.3) along with the compound at 1 nM concentration. Set-up: scale not given: the % may be the effect or the level left.
The species named for assay [21] is Oryctolagus cuniculus. Put plainly: Inhibition of the [Ca2+]-ATPase by coincubation of the enzyme with the Thapsigargin (activity=53.3) along with the compound at 20 nM concentration. Set-up: scale not given: the % may be the effect or the level left.
Assay [22] is filed under the species Oryctolagus cuniculus. Put plainly: Inhibition of the [Ca2+]-ATPase by coincubation of the enzyme with the Thapsigargin (activity=56.7) along with the compound at 1000 nM concentration. Set-up: scale not given: the % may be the effect or the level left.
Assay [23] is filed under the species Oryctolagus cuniculus. Put plainly: Inhibition of the [Ca2+]-ATPase by coincubation of the enzyme with the Thapsigargin (activity=56.7) along with the compound at 50000 nM concentration. Also on record: scale not given: the % may be the effect or the level left.
The species entered for assay [24] is Oryctolagus cuniculus. Kind of assay: Inhibition of the [Ca2+]-ATPase by the compound (10000 nM) was determined by the decrease in rate of formation of inorganic phosphate compared to control. Set-up: scale not given: the % may be the effect or the level left. In short, it runs like this:
as §1

For assay [25], the species on record is Oryctolagus cuniculus. Put plainly: Inhibition of the [Ca2+]-ATPase by the compound (1000 nM) was determined by the decrease in rate of formation of inorganic phosphate compared to control. Also on record: scale not given: the % may be the effect or the level left. In short, it runs like this: as §1
The species entered for assay [26] is Oryctolagus cuniculus. Put plainly: Inhibition of the [Ca2+]-ATPase by the compound (50000 nM) was determined by the decrease in rate of formation of inorganic phosphate compared to control. Set-up: scale not given: the % may be the effect or the level left. In short, it runs like this:
as §1

The species named for assay [27] is Oryctolagus cuniculus. Put plainly: Inhibition of the [Ca2+]-ATPase by coincubation of the enzyme with the Thapsigargin (activity=56.7) along with the compound at 10000 nM concentration. Also on record: scale not given: the % may be the effect or the level left.

For `C/C=C(/C)C(=O)O[C@H]1C(C)=C2[C@H]([C@@H]1OC(=O)CCCCC)[C@@](C)(OC(C)=O)C[C@H](OC(=O)CCC)[C@@]1(O)[C@H]2O[C@H]2OC(C)(C)O[C@]21C`, the Control was 34.7% in [1]; 49.3% in [2]; 66.6% in assay [3]; 100% in [4]; 81.2% in assay [5]; 55.7% in assay [6]. Besides, in [7], the IC50 (usually the concentration at which inhibition is half-maximal) is 157 nM.
Consider `C/C=C(/C)C(=O)O[C@H]1C(C)=C2[C@H]([C@@H]1OC(=O)CCCCC)[C@@](C)(OC(C)=O)C[C@H](OC(=O)CCC)[C@@]1(O)[C@H]2O[C@H]2O[C@H](OCC)O[C@]21C`, for which it took 24.1 nM to reach half-maximal inhibition in assay [7] (IC50).
Compound `C/C=C(/C)C(=O)O[C@H]1C(C)=C2[C@H]([C@@H]1OC(=O)CCCCC)[C@@](C)(OC(C)=O)C[C@H](OC(=O)CCC)[C@@]1(O)[C@H]2O[C@H](OCC)[C@@]1(C)O` returned an IC50 in assay [7] of 11.2 nM.
As for `C/C=C(/C)C(=O)O[C@H]1C(C)=C2[C@H]([C@@H]1OC(=O)CCCCC)[C@@](C)(O)C[C@H](OC(=O)CCC)[C@@]1(O)[C@H]2O[C@H]2OC(C)(C)O[C@]21C`, the Control is 24% in assay [8]; 49% in [9]; 97% in assay [3]; 53.7% in assay [10]; 87% in assay [11]; 52.3% in assay [13]. This compound also returned an IC50 in assay [12] of 5.59 µM.
`C/C=C(/C)C(=O)O[C@H]1C(C)=C2[C@H]([C@@H]1OC(=O)CCCCCCC)[C@@](C)(O)C[C@H](OC(=O)CCCCCCC)[C@@]1(O)[C@H]2OC(O)[C@@]1(C)O` (some centres not stated): the Control in assay [14] stood at 68.9%; in assay [15] it was 51.1%; in [4], 98.4%; in assay [16] it was 21.9%; in assay [17] it was 16.2%; in [18], 34.6%. In [7], this compound yielded an IC50 of 120 nM.
As for `C/C=C(/C)C(=O)O[C@H]1C(C)=C2[C@H]([C@@H]1OC(=O)CCCCC)[C@@](C)(OC(C)=O)C[C@H](OC(=O)CCC)[C@@]1(O)[C@H]2O[C@@H](O)[C@@]1(C)O.C/C=C(/C)C(=O)O[C@H]1C(C)=C2[C@H]([C@@H]1OC(=O)CCCCC)[C@@](C)(OC(C)=O)C[C@H](OC(=O)CCC)[C@@]1(O)[C@H]2O[C@H](O)[C@@]1(C)O`, in [7], the IC50 came to 15.6 nM.
Same read-out and setting: next, `C/C=C(/C)C(=O)O[C@H]1C(C)=C2[C@H]([C@@H]1OC(=O)CCCCC)[C@@](C)(OC(C)=O)C[C@H](OC(=O)CCC)[C@@]1(O)[C@H]2O[C@@H](OC(C)=O)[C@@]1(C)O`: 18.4 nM.
Regarding `C/C=C(/C)C(=O)O[C@H]1C(C)=C2[C@H]([C@@H]1OC(=O)CCCCC)[C@@](C)(OC(C)=O)C[C@H](OC(=O)CCC)[C@@]1(O)[C@H]2O[C@H]2O[C@@H](OCC)O[C@]21C`, the Control in assay [19] came out at 36.8%; in assay [20] it was 52.5%; in [21], 41.6%; in [3] it was 78.6%; in assay [4] it was 101%; in assay [5], 98.4%. Besides, in assay [7], it took 388 nM to reach half-maximal inhibition (IC50).
Compound `C/C=C(/C)C(=O)O[C@H]1C(C)=C2[C@H]([C@@H]1OC(=O)CCCCC)[C@@](C)(OC(C)=O)C[C@H](OC(=O)CCC)[C@@]1(O)[C@H]2OC(=O)[C@@]1(C)O` showed an IC50 in [7] of 9.8 nM.
As to `C/C=C(/C)C(=O)O[C@H]1C(C)=C2[C@H]([C@@H]1O)[C@@](C)(O)C[C@H](OC(=O)CCC)[C@@]1(O)[C@H]2O[C@H]2OC(C)(C)O[C@]21C`, the Control worked out at 53.8% in assay [22]; 25.1% in [23]; 82.6% in [24]; 98.6% in [25]; 50.9% in assay [26]; 43.5% in [27]. In assay [12], this compound registered an IC50 of 60.6 µM.
Regarding `C/C=C(/C)C(=O)O[C@H]1C(C)=C2[C@H]([C@@H]1OC(=O)CCCCCCC)[C@@](C)(OC(C)=O)C[C@H](OC(=O)CCC)[C@@]1(O)[C@H]2OC(=O)[C@@]1(C)O` [THAPSIGARGIN], the concentration for half-maximal inhibition (IC50) in [7] is 9.6 nM.
As for `C/C=C(/C)C(=O)O[C@H]1C(C)=C2[C@H]([C@@H]1OC(=O)CCCCC)[C@@](C)(OC(C)=O)C[C@H](OC(=O)CCC)[C@@]1(O)[C@H]2O[C@H]2O[C@]21C`, the half-maximal inhibitory concentration (IC50) in [7] stood at 51.7 nM.
